Reference: ChEMBL document CHEMBL1127351, “Technetium-99m N,N'-bis(2-mercapto-2-methylpropyl)-2-aminobenzylamine: technetium-99m complexes of a novel bis(aminoethanethiol) ligand” (J Med Chem, 1994)

What was measured:
[1] = species: Rattus norvegicus; test: Biodistribution of compound was tested in rat brain at 30 min; type: ADME, organism-based; settings: in vivo, 0.5 h
Procedure, shortened: (§1)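 Male Sprague-Dawley rats (200–300 g) under ether anesthesia got an iv injection of 0.2 mL saline containing the 99mTc complex (2–5 μCi). At set times, blood was drawn by cardiac puncture and rats were killed by cardiectomy. Organs were excised, weighed and gamma-counted. % dose/organ was taken against diluted injected-dose standards. Values are the mean of three rats ± SEM.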

[2] = species: Rattus norvegicus; test: Biodistribution of compound was tested in rat lung at 2 min; type: ADME, organism-based; settings: in vivo; procedure, shortened: as §1
[3] = species: Rattus norvegicus; test: Biodistribution of compound was tested in rat muscle at 2 min; type: ADME, organism-based, Muscle tissue; settings: in vivo; procedure, shortened: as §1
[4] = species: Rattus norvegicus; test: Biodistribution of compound was tested in rat skin at 30 min; type: ADME, organism-based, Zone of skin; settings: in vivo, 0.5 h; procedure, shortened: as §1
[5] = species: Rattus norvegicus; test: Biodistribution of compound was tested in rat heart at 30 min; type: ADME, organism-based; settings: in vivo, 0.5 h; procedure, shortened: as §1
[6] = species: Rattus norvegicus; test: Biodistribution of compound was tested in rat brain at 2 min; type: ADME, organism-based; settings: in vivo; procedure, shortened: as §1
[7] = species: Rattus norvegicus; test: Biodistribution of compound was tested in rat lung at 30 min; type: ADME, organism-based; settings: in vivo, 0.5 h; procedure, shortened: as §1
[8] = species: Rattus norvegicus; test: Biodistribution of compound was tested in rat blood at 30 min; type: ADME, organism-based; settings: in vivo, 0.5 h; procedure, shortened: as §1
[9] = species: Rattus norvegicus; test: Biodistribution of compound was tested in rat muscle at 30 min; type: ADME, organism-based, Muscle tissue; settings: in vivo, 0.5 h; procedure, shortened: as §1
[10] = species: Rattus norvegicus; test: Biodistribution of compound was tested in rat skin at 2 min; type: ADME, organism-based, Zone of skin; settings: in vivo; procedure, shortened: as §1
[11] = species: Rattus norvegicus; test: Biodistribution of compound was tested in rat spleen at 2 min; type: ADME, organism-based; settings: in vivo; procedure, shortened: as §1
[12] = species: Rattus norvegicus; test: Biodistribution of compound was tested in rat liver at 30 min; type: ADME, organism-based; settings: in vivo, 0.5 h; procedure, shortened: as §1
[13] = species: Rattus norvegicus; test: Biodistribution of compound was tested in rat blood at 2 min; type: ADME, organism-based; settings: in vivo; procedure, shortened: as §1
[14] = species: Rattus norvegicus; test: Biodistribution of compound was tested in rat kidney at 2 min; type: ADME, organism-based; settings: in vivo; procedure, shortened: as §1
[15] = species: Rattus norvegicus; test: Biodistribution of compound was tested in rat spleen at 30 min; type: ADME, organism-based; settings: in vivo, 0.5 h; procedure, shortened: as §1
[16] = species: Rattus norvegicus; test: Biodistribution of compound was tested in rat kidney at 30 min; type: ADME, organism-based; settings: in vivo, 0.5 h; procedure, shortened: as §1
[17] = species: Rattus norvegicus; test: Biodistribution of compound was tested in rat liver at 2 min; type: ADME, organism-based; settings: in vivo; procedure, shortened: as §1
[18] = species: Rattus norvegicus; test: Biodistribution of compound was tested in rat heart at 2 min; type: ADME, organism-based; settings: in vivo; procedure, shortened: as §1
[19] = species: Rattus norvegicus; test: Biodistribution of compound was tested in rat muscle at 60 min; type: ADME, organism-based, Muscle tissue; settings: in vivo, 1 h; procedure, shortened: as §1
[20] = species: Rattus norvegicus; test: Biodistribution of compound was tested in rat muscle at 15 min; type: ADME, organism-based, Muscle tissue; settings: in vivo, 0.25 h; procedure, shortened: as §1
[21] = species: Rattus norvegicus; test: Biodistribution of compound was tested in rat blood at 15 min; type: ADME, organism-based; settings: in vivo, 0.25 h; procedure, shortened: as §1
[22] = species: Rattus norvegicus; test: Biodistribution of compound was tested in rat spleen at 15 min; type: ADME, organism-based; settings: in vivo, 0.25 h; procedure, shortened: as §1
[23] = species: Rattus norvegicus; test: Biodistribution of compound was tested in rat kidney at 15 min; type: ADME, organism-based; settings: in vivo, 0.25 h; procedure, shortened: as §1
[24] = species: Rattus norvegicus; test: Biodistribution of compound was tested in rat spleen at 60 min; type: ADME, organism-based; settings: in vivo, 1 h; procedure, shortened: as §1
[25] = species: Rattus norvegicus; test: Biodistribution of compound was tested in rat liver at 15 min; type: ADME, organism-based; settings: in vivo, 0.25 h; procedure, shortened: as §1
[26] = species: Rattus norvegicus; test: Biodistribution of compound was tested in rat skin at 60 min; type: ADME, organism-based, Zone of skin; settings: in vivo, 1 h; procedure, shortened: as §1
[27] = species: Rattus norvegicus; test: Biodistribution of compound was tested in rat kidney at 60 min; type: ADME, organism-based; settings: in vivo, 1 h; procedure, shortened: as §1
[28] = species: Rattus norvegicus; test: Biodistribution of compound was tested in rat skin at 15 min; type: ADME, organism-based, Zone of skin; settings: in vivo, 0.25 h; procedure, shortened: as §1
[29] = species: Rattus norvegicus; test: Biodistribution of compound was tested in rat brain at 60 min; type: ADME, organism-based; settings: in vivo, 1 h; procedure, shortened: as §1
[30] = species: Rattus norvegicus; test: Biodistribution of compound was tested in rat heart at 60 min; type: ADME, organism-based; settings: in vivo, 1 h; procedure, shortened: as §1
[31] = species: Rattus norvegicus; test: Biodistribution of compound was tested in rat liver at 60 min; type: ADME, organism-based; settings: in vivo, 1 h; procedure, shortened: as §1
[32] = species: Rattus norvegicus; test: Biodistribution of compound was tested in rat brain at 15 min; type: ADME, organism-based; settings: in vivo, 0.25 h; procedure, shortened: as §1
[33] = species: Rattus norvegicus; test: Biodistribution of compound was tested in rat heart at 15 min; type: ADME, organism-based; settings: in vivo, 0.25 h; procedure, shortened: as §1
[34] = species: Rattus norvegicus; test: Biodistribution of compound was tested in rat lung at 15 min; type: ADME, organism-based; settings: in vivo, 0.25 h; procedure, shortened: as §1
[35] = species: Rattus norvegicus; test: Biodistribution of compound was tested in rat lung at 60 min; type: ADME, organism-based; settings: in vivo, 1 h; procedure, shortened: as §1
[36] = species: Rattus norvegicus; test: Biodistribution of compound was tested in rat blood at 60 min; type: ADME, organism-based; settings: in vivo, 1 h; procedure, shortened: as §1

tecnicium complex
Dose/organ [1]: 0.28% | Dose/organ [2]: 4.47% | Dose/organ [3]: 10.24% | Dose/organ [4]: 11.94% | Dose/organ [5]: 0.24% | Dose/organ [6]: 1.07% | Dose/organ [7]: 1.98% | Dose/organ [8]: 3.22% | Dose/organ [9]: 13.52% | Dose/organ [10]: 3.94% | Dose/organ [11]: 0.68% | Dose/organ [12]: 22.65% | Dose/organ [13]: 8.12% | Dose/organ [14]: 3.3% | Dose/organ [15]: 0.3% | Dose/organ [16]: 1.33% | Dose/organ [17]: 22.76% | Dose/organ [18]: 1.15%

technicium complex
Dose/organ [2]: 1.79% | Dose/organ [19]: 20.08% | Dose/organ [3]: 20.77% | Dose/organ [20]: 16.5% | Dose/organ [21]: 2% | Dose/organ [22]: 0.72% | Dose/organ [6]: 1.54% | Dose/organ [23]: 1.54% | Dose/organ [10]: 13.48% | Dose/organ [24]: 0.68% | Dose/organ [25]: 26.5% | Dose/organ [26]: 16.5% | Dose/organ [27]: 0.93% | Dose/organ [28]: 10.45% | Dose/organ [29]: 0.21% | Dose/organ [11]: 0.64% | Dose/organ [30]: 0.28% | Dose/organ [13]: 4.37% | Dose/organ [31]: 20.75% | Dose/organ [32]: 0.72% | Dose/organ [33]: 0.53% | Dose/organ [14]: 3.58% | Dose/organ [34]: 0.91% | Dose/organ [35]: 0.5% | Dose/organ [17]: 23.58% | Dose/organ [18]: 1.28% | Dose/organ [36]: 1.27%
